Reference: ChEMBL document CHEMBL4257579, “Analogs of penfluridol as chemotherapeutic agents with reduced central nervous system activity” (Bioorg Med Chem Lett, 2018)

Columns and labels:
[1] = biological target: Alpha-2C adrenergic receptor (Homo sapiens, UniProt P18825); test: Displacement of [3H]Rauwolscine from human alpha 2C adrenergic receptor expressed in MDCK cells by radioligand binding assay; assay type: cell-based
Method in brief: (§1)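 Ki values were calculated from the radioligand displacement data.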

[2] = biological target: T1, Beta-3 adrenergic receptor (Homo sapiens, UniProt P13945); test: Displacement of [3H]CGP12177 from human beta 3 adrenergic receptor expressed in HEK293FlpIN cells by radioligand binding assay; assay type: cell-based; method in brief: as §1
Target sequence in this assay (P13945 whole entry): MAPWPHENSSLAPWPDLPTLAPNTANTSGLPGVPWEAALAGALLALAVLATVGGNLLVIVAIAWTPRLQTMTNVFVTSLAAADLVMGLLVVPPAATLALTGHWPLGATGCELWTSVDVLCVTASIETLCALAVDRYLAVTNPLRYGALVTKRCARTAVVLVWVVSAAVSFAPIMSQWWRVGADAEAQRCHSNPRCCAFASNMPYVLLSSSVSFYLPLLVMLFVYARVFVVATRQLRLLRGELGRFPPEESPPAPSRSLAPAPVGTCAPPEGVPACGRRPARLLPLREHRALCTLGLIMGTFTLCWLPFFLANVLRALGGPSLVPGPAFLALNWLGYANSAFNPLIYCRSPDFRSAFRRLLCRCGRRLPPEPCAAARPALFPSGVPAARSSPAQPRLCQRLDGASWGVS

[3] = biological target: Alpha-1D adrenergic receptor (Homo sapiens, UniProt P25100); test: Displacement of [3H]Prazosin from human alpha 1D adrenergic receptor expressed in HEK cells by radioligand binding assay; assay type: cell-based; method in brief: as §1
[4] = biological target: Alpha-2B adrenergic receptor (Homo sapiens, UniProt P18089); test: Displacement of [3H]Rauwolscine from human alpha 2B adrenergic receptor expressed in HEK293T cells by radioligand binding assay; assay type: cell-based; method in brief: as §1
[5] = biological target: Alpha-1D adrenergic receptor (Homo sapiens) (UniProt P25100); test: Displacement of [3H]Prazosin from human alpha 1D adrenergic receptor expressed in HEK cells by radioligand binding assay relative to control; assay type: cell-based; conditions: concentration not given here
[6] = biological target: Alpha-2B adrenergic receptor (Homo sapiens) (UniProt P18089); test: Displacement of [3H]Rauwolscine from human alpha 2B adrenergic receptor expressed in HEK293T cells by radioligand binding assay relative to control; assay type: cell-based; conditions: concentration not given here
[7] = biological target: Alpha-2C adrenergic receptor (Homo sapiens) (UniProt P18825); test: Displacement of [3H]Rauwolscine from human alpha 2C adrenergic receptor expressed in MDCK cells by radioligand binding assay relative to control; assay type: cell-based; conditions: concentration not given here
[8] = biological target: T1, Beta-3 adrenergic receptor; test: Displacement of [3H]CGP12177 from human beta 3 adrenergic receptor expressed in HEK293FlpIN cells by radioligand binding assay relative to control; assay type: cell-based; conditions: concentration not given here
Target sequence in this assay (P13945 whole entry, looked up): as the sequence (P13945 whole entry) above

[9] = Drug distribution in C57BL/6J mouse brain at 5 mg/kg, ip treated daily for 7 consecutive days measured after 24 hrs post last dose by LC/MS/MS analysis; assay type: ADME, organism-based; conditions: in vivo
Method in brief: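 Female C57BL6 mice dosed 5 mg/kg i.p. once daily for seven consecutive days; sacrificed 24 h after last injection, organs stored at −80 °C. Plasma, brain, lungs and adipose tissue analysed by LC-MS/MS for drug concentration (nM); n = 5.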

Mus musculus [10] = test: Toxicity in C57BL/6J mouse assessed as effect on brain weight at 5 mg/kg, ip treated daily for 7 consecutive days measured after 24 hrs post last dose; assay type: organism-based; conditions: in vivo
Method in brief: (§2)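 Female C57BL6 mice treated 5 mg/kg i.p. once daily for seven days; killed 24 h after final injection and organs collected and weighed.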

[11] = Tmax in C57BL/6J mouse brain at 10 mg/kg, ip treated daily for 7 consecutive days by LC/MS/MS analysis; assay type: ADME, organism-based
Mus musculus [12] = test: Toxicity in C57BL/6J mouse assessed as electrolytes level at 5 mg/kg, ip treated daily for 7 consecutive days measured after 24 hrs post last dose […]; assay type: organism-based; conditions: in vivo
Method in brief: (§3)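 Female C57BL6 mice given 5 mg/kg i.p. daily for 7 days; blood taken at sacrifice 24 h after last dose for clinical chemistry panel: electrolytes, minerals, total protein, albumin, globulin, A/G ratio, BUN, ALT, AST, GLDH, cholestasis markers, ALP, bilirubin, amylase, creatine kinase.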

Mus musculus [13] = test: Toxicity in C57BL/6J mouse assessed as minerals level at 5 mg/kg, ip treated daily for 7 consecutive days measured after 24 hrs post last dose […]; assay type: organism-based; conditions: in vivo; method in brief: as §3
Mus musculus [14] = test: Toxicity in C57BL/6J mouse assessed as total protein level at 5 mg/kg, ip treated daily for 7 consecutive days measured after 24 hrs post last dose […]; assay type: organism-based; conditions: in vivo; method in brief: as §3
Mus musculus [15] = test: Toxicity in C57BL/6J mouse assessed as albumin level at 5 mg/kg, ip treated daily for 7 consecutive days measured after 24 hrs post last dose […]; assay type: organism-based; conditions: in vivo; method in brief: as §3
Mus musculus [16] = test: Toxicity in C57BL/6J mouse assessed as globulin level at 5 mg/kg, ip treated daily for 7 consecutive days measured after 24 hrs post last dose […]; assay type: organism-based; conditions: in vivo; method in brief: as §3
Mus musculus [17] = test: Toxicity in C57BL/6J mouse assessed as ratio of albumin to globulin level at 5 mg/kg, ip treated daily for 7 consecutive days measured after 24 hrs post last dose […]; assay type: organism-based; conditions: in vivo; method in brief: as §3
Mus musculus [18] = test: Toxicity in C57BL/6J mouse assessed as alanine aminotransferase level at 5 mg/kg, ip treated daily for 7 consecutive days measured after 24 hrs post last dose […]; assay type: organism-based; conditions: in vivo; method in brief: as §3
Mus musculus [19] = test: Toxicity in C57BL/6J mouse assessed as aspartate aminotransferase level at 5 mg/kg, ip treated daily for 7 consecutive days measured after 24 hrs post last dose […]; assay type: organism-based; conditions: in vivo; method in brief: as §3
Mus musculus [20] = test: Toxicity in C57BL/6J mouse assessed as cholestasis level at 5 mg/kg, ip treated daily for 7 consecutive days measured after 24 hrs post last dose […]; assay type: organism-based; conditions: in vivo; method in brief: as §3
Mus musculus [21] = test: Toxicity in C57BL/6J mouse assessed as bilirubin level at 5 mg/kg, ip treated daily for 7 consecutive days measured after 24 hrs post last dose […]; assay type: organism-based; conditions: in vivo; method in brief: as §3
Mus musculus [22] = test: Toxicity in C57BL/6J mouse assessed as amylase level at 5 mg/kg, ip treated daily for 7 consecutive days measured after 24 hrs post last dose […]; assay type: organism-based; conditions: in vivo; method in brief: as §3
Mus musculus [23] = test: Toxicity in C57BL/6J mouse assessed as creatine kinase level at 5 mg/kg, ip treated daily for 7 consecutive days measured after 24 hrs post last dose […]; assay type: organism-based; conditions: in vivo; method in brief: as §3
Mus musculus [24] = test: Toxicity in C57BL/6J mouse assessed as effect on kidney weight at 5 mg/kg, ip treated daily for 7 consecutive days measured after 24 hrs post last dose; assay type: organism-based; conditions: in vivo; method in brief: as §2
Mus musculus [25] = test: Toxicity in C57BL/6J mouse assessed as effect on spleen weight at 5 mg/kg, ip treated daily for 7 consecutive days measured after 24 hrs post last dose; assay type: organism-based; conditions: in vivo; method in brief: as §2
Mus musculus [26] = test: Toxicity in C57BL/6J mouse assessed as effect on heart weight at 5 mg/kg, ip treated daily for 7 consecutive days measured after 24 hrs post last dose; assay type: organism-based; conditions: in vivo; method in brief: as §2
Mus musculus [27] = test: Toxicity in C57BL/6J mouse assessed as effect on liver weight at 5 mg/kg, ip treated daily for 7 consecutive days measured after 24 hrs post last dose; assay type: organism-based; conditions: in vivo; method in brief: as §2

Alpha-1D adrenergic receptor, sequence (P25100 whole entry): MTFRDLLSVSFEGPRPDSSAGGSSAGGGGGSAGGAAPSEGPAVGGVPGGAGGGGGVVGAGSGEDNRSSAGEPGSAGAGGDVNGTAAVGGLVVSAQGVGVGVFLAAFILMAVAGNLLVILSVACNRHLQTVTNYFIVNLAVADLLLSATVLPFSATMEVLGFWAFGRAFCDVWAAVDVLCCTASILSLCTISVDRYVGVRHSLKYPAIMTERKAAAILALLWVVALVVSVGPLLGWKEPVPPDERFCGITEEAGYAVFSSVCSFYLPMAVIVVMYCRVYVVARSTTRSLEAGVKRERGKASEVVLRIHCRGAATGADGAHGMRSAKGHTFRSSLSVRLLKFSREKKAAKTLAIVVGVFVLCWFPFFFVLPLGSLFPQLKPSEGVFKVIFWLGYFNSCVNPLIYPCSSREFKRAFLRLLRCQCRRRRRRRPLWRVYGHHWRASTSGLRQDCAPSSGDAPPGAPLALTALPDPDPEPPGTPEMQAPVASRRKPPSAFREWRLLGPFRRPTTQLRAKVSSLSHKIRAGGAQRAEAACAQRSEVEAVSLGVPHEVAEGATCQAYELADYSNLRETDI
Alpha-1D adrenergic receptor (Homo sapiens), sequence (P25100 whole entry): as above
Alpha-2C adrenergic receptor (Homo sapiens), sequence (P18825 whole entry): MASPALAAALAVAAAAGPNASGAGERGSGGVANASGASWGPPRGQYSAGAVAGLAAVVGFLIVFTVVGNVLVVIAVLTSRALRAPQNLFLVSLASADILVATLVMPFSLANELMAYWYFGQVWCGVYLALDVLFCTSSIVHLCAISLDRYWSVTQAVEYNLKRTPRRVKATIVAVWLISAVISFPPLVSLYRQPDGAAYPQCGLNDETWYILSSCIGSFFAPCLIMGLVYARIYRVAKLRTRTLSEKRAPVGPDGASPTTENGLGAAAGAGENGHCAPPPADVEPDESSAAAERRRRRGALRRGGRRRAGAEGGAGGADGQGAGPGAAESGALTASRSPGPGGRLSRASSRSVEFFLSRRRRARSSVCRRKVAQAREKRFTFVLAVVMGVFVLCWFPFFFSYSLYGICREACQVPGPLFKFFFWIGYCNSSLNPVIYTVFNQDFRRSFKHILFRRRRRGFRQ
Alpha-2C adrenergic receptor, sequence (P18825 whole entry): as above
Alpha-2B adrenergic receptor (Homo sapiens), sequence (P18089 whole entry): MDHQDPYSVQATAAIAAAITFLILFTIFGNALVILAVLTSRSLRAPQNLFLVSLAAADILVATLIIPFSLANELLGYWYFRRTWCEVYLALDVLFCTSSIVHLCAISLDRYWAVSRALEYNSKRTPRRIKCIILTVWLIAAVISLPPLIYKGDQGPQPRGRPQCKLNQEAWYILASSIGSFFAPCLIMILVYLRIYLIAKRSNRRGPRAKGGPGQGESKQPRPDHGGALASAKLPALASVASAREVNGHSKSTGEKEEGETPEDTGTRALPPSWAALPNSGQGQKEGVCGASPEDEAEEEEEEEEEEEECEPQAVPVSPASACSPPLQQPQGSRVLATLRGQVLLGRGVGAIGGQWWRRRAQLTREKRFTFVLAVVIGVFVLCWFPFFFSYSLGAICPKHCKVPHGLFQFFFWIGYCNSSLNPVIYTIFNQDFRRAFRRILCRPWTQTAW
Alpha-2B adrenergic receptor, sequence (P18089 whole entry): as above

Compound	Drug uptake [9]	Activity (Mus musculus [10])	Activity (Mus musculus [12])	Activity (Mus musculus [13])	Activity (Mus musculus [14])	Activity (Mus musculus [15])	Activity (Mus musculus [16])	Activity (Mus musculus [17])	Activity (Mus musculus [18])	Activity (Mus musculus [19])	Activity (Mus musculus [20])	Activity (Mus musculus [21])	Activity (Mus musculus [22])	Activity (Mus musculus [23])	Activity (Mus musculus [24])	Activity (Mus musculus [25])	Activity (Mus musculus [26])	Activity (Mus musculus [27])	other results
OC1(c2ccc(Cl)c(C(F)(F)F)c2)CCN(CCCC(c2ccc(F)cc2)c2ccc(F)cc2)CC1 [PENFLURIDOL]	–	–	–	–	–	–	–	–	–	–	–	–	–	–	–	–	–	–	Ki [1]: 445 nM; Ki [2]: 515 nM; Ki [3]: 602 nM; Ki [4]: 401 nM; inhibition [5]: 95.7%; inhibition [6]: 95.6%; inhibition [7]: 100%; inhibition [8]: 94%
COc1ccc(N(CCCCN2CCC(O)(c3ccc(Cl)c(C(F)(F)F)c3)CC2)c2ccc(OC)cc2)cc1	Active	Non-Toxic	Non-Toxic	Non-Toxic	Non-Toxic	Non-Toxic	Non-Toxic	Non-Toxic	Non-Toxic	Non-Toxic	Non-Toxic	Non-Toxic	Non-Toxic	Non-Toxic	Non-Toxic	Non-Toxic	Non-Toxic	Non-Toxic	Tmax [11]: 6 h
OC1(c2ccc(Cl)c(C(F)(F)F)c2)CCN(CCCCC(c2ccc(F)cc2)c2ccc(F)cc2)CC1	Active	Non-Toxic	Non-Toxic	Non-Toxic	Non-Toxic	Non-Toxic	Non-Toxic	Non-Toxic	Non-Toxic	Non-Toxic	Non-Toxic	Non-Toxic	Non-Toxic	Non-Toxic	Non-Toxic	Non-Toxic	Non-Toxic	Non-Toxic	–
